Source: ChEMBL document CHEMBL1159062, “Towards the synthesis of bisubstrate inhibitors of protein farnesyltransferase: Synthesis and biological evaluation of new farnesylpyrophosphate analogues” (Bioorg Med Chem, 2010)
One block for each molecule: values may come before it. Activity calls are given as the source filed them. No cut-off for these calls is given here.

Experiments:
[1] = Inhibition of yeast recombinant FTase by fluorescent-based assay; design: species or system Saccharomyces cerevisiae
[2] = molecular target: T1, Protein farnesyltransferase (Homo sapiens, UniProt P49354+P49356); test: Inhibition of human recombinant FTase by fluorescent-based assay; format: protein-complex assay
[3] = test system: Trypanosoma brucei brucei; test: Antitrypanosomal activity against Trypanosoma brucei brucei WT2913 procyclic form at 1 uM after 72 hrs by alamar blue assay; format: functional, organism-based
How it was run: (§1)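 Strain WT 2913 procyclic forms kept in semi-defined medium 79 + 10% heat-inactivated FCS at 27 °C. Log-phase cells spun at 3000g and seeded at 1 × 10^6 cells/mL. Exposed 72 h to 0–100 µM inhibitor in 1% final DMSO. Resazurin (AlamarBlue) fluorescence read after a further 4 h, ex 530/em 590 nm. Growth inhibition versus untreated; triplicates, done twice.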

KB [4] = test: Cytotoxicity against human KB cells at 1 uM after 72 hrs by MTS assay; format: functional, cell-based
How it was run: (§2)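 KB cells seeded at 2000/well and exposed 72 h to compound in medium with 1% final DMSO; docetaxel as positive control. Viability by MTS, OD 490 nm. Cytotoxicity index = OD treated/OD control × 100, from triplicates across three experiments.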

[5] = test system: Trypanosoma brucei brucei; test: Antitrypanosomal activity against Trypanosoma brucei brucei 93 blood stream form at 1 uM after 72 hrs by alamar blue assay; format: functional
How it was run: (§3)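 Strain 93 bloodstream forms cultured in HMI9 + 10% FCS, 37 °C, 5% CO2. Log-phase cells harvested at 3000g and seeded at 3 × 10^4 cells/mL. Inhibitors 0–100 µM, final DMSO 1%, 72 h. AlamarBlue (resazurin) added, read 4 h later at ex 530/em 590 nm. Inhibition relative to drug-free cells; triplicates, experiment repeated twice.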

[6] = test system: Trypanosoma brucei brucei; test: Antitrypanosomal activity against Trypanosoma brucei brucei 93 blood stream form at 10 uM after 72 hrs by alamar blue assay; format: functional; conditions: for inhibition at 10 µM: Trypanosoma brucei, 93, 72 h; how it was run: as §3
[7] = test system: Trypanosoma brucei brucei; test: Antitrypanosomal activity against Trypanosoma brucei brucei WT2913 procyclic form at 10 uM after 72 hrs by alamar blue assay; format: functional; conditions: for inhibition at 10 µM: WT2913, 72 h; how it was run: as §1
KB [8] = test: Cytotoxicity against human KB cells at 10 uM after 72 hrs by MTS assay; format: functional; how it was run: as §2
Plasmodium falciparum = test: Antiplasmodial activity against Plasmodium falciparum FcB1/Columbia assessed as [3H]hypoxanthine incorporation after 24 hrs by liquid scintillation spectrophotometer; format: functional, organism-based
How it was run: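 FcB1/Colombia (chloroquine-resistant) grown on human erythrocytes in RPMI 1640 + 8% heat-inactivated human serum, 37 °C, 3% CO2/6% O2/91% N2. Twofold serial dilutions from 10 mM DMSO stocks; asynchronous cultures at 1% parasitemia, 1% final hematocrit, 24 h, then 0.5 µCi [3H]-hypoxanthine for 24 h more. Freeze-thaw, filter harvest, scintillation counting versus same-plate control. IC50 from concentration–response curve; mean ± SD of several independent experiments.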

[9] = molecular target: T1, Protein farnesyltransferase; test: Binding affinity to FPP site of human recombinant FTase by competitive Michaelis-Menten analysis; format: protein-complex assay
How it was run: (§4)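 Partially purified recombinant human FTase, fluorescent farnesylation of dansyl-GCVLS. Buffer: 5.8 mM DTT, 6 mM MgCl2, 12 µM ZnCl2, 0.18% octyl-glucopyranoside, 53 mM Tris/HCl pH 7.5. Kinetics: FPP varied with Dns-GCVLS fixed at 2.5 µM, or peptide varied with FPP fixed at 10 µM.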

[10] = molecular target: T1, Protein farnesyltransferase; test: Binding affinity to CaaX site of human recombinant FTase by non-competitive Michaelis-Menten analysis for enzyme-inhibitor complex; format: protein-complex assay; how it was run: as §4
[11] = molecular target: T1, Protein farnesyltransferase; test: Binding affinity to CaaX site of human recombinant FTase by non-competitive Michaelis-Menten analysis for enzyme-substrate-inhibitor complex; format: protein-complex assay; how it was run: as §4
[12] = molecular target: T1, Protein farnesyltransferase; test: Binding affinity to Dns-GCVLS peptide site of human recombinant FTase by competitive Michaelis-Menten analysis; format: protein-complex assay; how it was run: as §4

Structure (SMILES): CC(C)=CCC/C(C)=C/CC/C(C)=C/CCCC(=O)O
IC50 ([1]; read-out: IC50): 42 µM
IC50 ([2]; read-out: IC50): 170 µM

Structure (SMILES): CC(C)=CCC/C(C)=C/CC/C(C)=C/CCC(=O)NO
IC50 [1]: Not Active

Structure (SMILES): CC(C)=CCC/C(C)=C/CC/C(C)=C/C=C/C(N)=O
IC50 [1]: Not Active
IC50 [2]: Not Active

Structure (SMILES): CCOC(=O)C(C/C=C/c1ncc(CN[C@H](C(=O)N[C@@H](Cc2ccccc2)C(=O)N[C@@H](CCSC)C(=O)OC)C(C)C)n1C)(C/C=C(\C)CC/C=C(\C)CCC=C(C)C)C(=O)OCC
Activity [3]: inactive
Activity (KB [4]): inactive
Activity [5]: 64%
inhibition at 10 µM [6]: 92%
IC50 [2]: Not Active
inhibition at 10 µM [7]: 28%
inhibition at 10 µM (KB [8]): 60%
IC50 (Plasmodium falciparum): 1.1 µM

Structure (SMILES): CC(C)=CCC/C(C)=C/CC/C(C)=C/C=C(C(=O)O)C(=O)O
IC50 [2]: Not Active

Structure (SMILES): CCOC(=O)C(C/C=C(\C)CC/C=C(\C)CCC=C(C)C)(CCCc1ncc(CN[C@H](C(=O)N[C@@H](Cc2ccccc2)C(=O)N[C@@H](CCSC)C(=O)OC)C(C)C)n1C)C(=O)OCC
Activity [3]: inactive
Activity (KB [4]): inactive
IC50 [2]: Not Active
inhibition at 10 µM [7]: 54%
inhibition at 10 µM (KB [8]): 44%
IC50 (Plasmodium falciparum): 1 µM

Structure (SMILES): CC(C)=CCC/C(C)=C/CC/C(C)=C/CCC(=O)CCC(=O)O
IC50 ([1]; read-out: IC50): 80 µM
IC50 ([2]; read-out: IC50): > 200 µM

Structure (SMILES): CC(C)=CCC/C(C)=C/CC/C(C)=C/CCC(N)=O
IC50 [1]: Not Active
IC50 ([2]; read-out: IC50): > 200 µM

Structure (SMILES): CC(C)=CCC/C(C)=C/CC/C(C)=C/COC(=O)CC(=O)O
IC50 ([1]; read-out: IC50): 80 µM
IC50 ([2]; read-out: IC50): 160 µM

Structure (SMILES): CC(C)=CCC/C(C)=C/CC/C(C)=C/C/C=C/C(=O)O
IC50 ([1]; read-out: IC50): 40 µM
IC50 ([2]; read-out: IC50): 130 µM

Structure (SMILES): CC(C)=CCC/C(C)=C/CC/C(C)=C/CCC(=O)NS(=O)(=O)c1ccccc1
IC50 ([1]; read-out: IC50): > 200 µM
IC50 ([2]; read-out: IC50): > 200 µM

Structure (SMILES): CCOC(=O)C(C/C=C(\C)CC/C=C(\C)CCC=C(C)C)(CCCc1nccn1C)C(=O)OCC
Activity [5]: 24%
inhibition at 10 µM [6]: 89%
IC50 (Plasmodium falciparum): 4 µM

Second part, led by results:

IC50 ([2]; read-out: IC50): 60 µM
Structure (SMILES): CSCC[C@H](NC(=O)[C@H](Cc1ccccc1)NC(=O)[C@@H](NCc1cnc(CCCC(CC(=O)O)C(=O)O)n1C)C(C)C)C(=O)O (stereo partly specified)

IC50 ([2]; read-out: IC50): 12 µM
Structure (SMILES): CC(C)=CCC/C(C)=C/CC/C(C)=C/C(c1nccn1C)C(CC(=O)O)C(=O)O (stereo unspecified)

IC50 ([2]; read-out: IC50): 10 µM
Structure (SMILES): CC(C)=CCC/C(C)=C/CC/C(C)=C/C=C/C(=O)NC(C(=O)O)C(=O)O

IC50 ([1]; read-out: IC50): 15 µM
IC50 ([2]; read-out: IC50): 60 µM
Structure (SMILES): CC(C)=CCC/C(C)=C/CC/C(C)=C/CCC(=O)CCCC(=O)O

IC50 ([1]; read-out: IC50): 100 µM
IC50 ([2]; read-out: IC50): 130 µM
Structure (SMILES): CC(C)=CCC/C(C)=C/CC/C(C)=C/COC(=O)CCC(=O)O

IC50 ([1]; read-out: IC50): 0.34 µM
IC50 ([2]; read-out: IC50): 0.175 µM
Structure (SMILES): CCCCCCCCCCCCCC/C(C(=O)O)=C(\C)C(=O)O [CHAETOMELLIC ACID A]

IC50 ([2]; read-out: IC50): 0.24 µM
Ki [9]: 0.23 µM
IC50 (Plasmodium falciparum): 31.4 µM
Ki [10]: 7.7 µM
Ki [11]: 5.6 µM
Structure (SMILES): CCOC(=O)C(C/C=C(\C)CC/C=C(\C)CCC=C(C)C)(CCCc1ncc(CN[C@H](C(=O)N[C@@H](Cc2ccccc2)C(=O)N[C@@H](CCSC)C(=O)O)C(C)C)n1C)C(=O)O (stereo partly specified)
inhibition [6]: inactive
inhibition [7]: inactive
inhibition (KB [8]): inactive

IC50 ([1]; read-out: IC50): 4 µM
IC50 ([2]; read-out: IC50): 0.9 µM
Ki [9]: 0.26 µM
Activity [12]: inactive
Structure (SMILES): CC(C)=CCC/C(C)=C/CC/C(C)=C/CC(C(=O)O)C(=O)O

IC50 ([1]; read-out: IC50): 5 µM
IC50 ([2]; read-out: IC50): 0.88 µM
Structure (SMILES): CC(C)=CCC/C(C)=C/CC/C(C)=C/COC(C(=O)O)C(=O)O

IC50 ([1]; read-out: IC50): > 200 µM
IC50 ([2]; read-out: IC50): 85 µM
Structure (SMILES): CC(C)=CCC/C(C)=C/CC/C(C)=C/CCC(=O)NS(=O)(=O)O

IC50 ([1]; read-out: IC50): 35 µM
IC50 ([2]; read-out: IC50): 60 µM
Structure (SMILES): CC(C)=CCC/C(C)=C/CC/C(C)=C/CC(=O)CCCC(=O)O

IC50 ([2]; read-out: IC50): 21 µM
Structure (SMILES): CC(C)=CCC/C(C)=C/CC/C(C)=C/CC(CCCc1nccn1C)(C(=O)O)C(=O)O

IC50 ([2]; read-out: IC50): 0.64 µM
Ki [9]: 0.5 µM
IC50 (Plasmodium falciparum): 17.2 µM
Ki [10]: 17 µM
Ki [11]: 15 µM
Structure (SMILES): CCOC(=O)C(C/C=C/c1ncc(CN[C@H](C(=O)N[C@@H](Cc2ccccc2)C(=O)N[C@@H](CCSC)C(=O)O)C(C)C)n1C)(C/C=C(\C)CC/C=C(\C)CCC=C(C)C)C(=O)O (stereo partly specified)
inhibition [6]: inactive
inhibition [7]: inactive
inhibition (KB [8]): inactive

IC50 ([1]; read-out: IC50): 200 µM
IC50 ([2]; read-out: IC50): 60 µM
Structure (SMILES): CC(C)=CCC/C(C)=C/CC/C(C)=C/CCC(=O)NC(C(=O)O)C(=O)O
